Results as given in article PMC3085951 (Journal of controlled release : official journal of the …, 2011).
pKd: −log10 of the molar value. Peptide text beside a SMILES is read from it.

Biological target: MT1-160p (Homo sapiens, UniProt P50281)
Assay: Phage ELISA, apparent Kd of phage-displayed peptide with MT1-160p
Format: binding
In short: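 MT1-160p (MT1-MMP residues 160–174) coated at 100 µg/ml in carbonate buffer pH 9.6, 4°C overnight, then blocked with 1% BSA/PBS. Selected phages bound 2 h at 37°C, then PBST washes. Mouse anti-M13 (1:1000) 1 h at 37°C, then HRP goat anti-mouse (1:2500). TMB 30 min at 37°C in the dark, stopped with 2 M H2SO4, A450. Coated wells without phage served as blanks.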

CC(C)C[C@H](NC(=O)[C@H](Cc1ccccc1)NC(=O)[C@@H](NC(=O)[C@H](CCCCN)NC(=O)[C@@H](NC(=O)[C@H](CC(N)=O)NC(=O)[C@H](Cc1c[nH]cn1)NC(=O)[C@H](CC(C)C)NC(=O)[C@H](Cc1c[nH]cn1)NC(=O)[C@H](CCCCN)NC(=O)[C@H](Cc1c[nH]c2ccccc12)NC(=O)[C@@H](N)Cc1c[nH]cn1)[C@@H](C)O)[C@@H](C)O)C(=O)O [MT1-AF7p] (H-HWKHLHNTKTFL-OH) gave a pKd of 10.12.
